Test results published in ChEMBL document CHEMBL3352177, “C-glycoside mimetics inhibit glioma stem cell proliferation, migration, and invasion” (J Med Chem, 2014).

Key:
[1] = test system: MDA-MB-435; test: Antiproliferative activity against human MDA-MB-435 cells after 48 to 72 hrs by MTT assay; assay type: functional, cell-based
Method in brief: (§1)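 MTT assay read 48 and 72 h after compound addition. Cell lines grown in DMEM with 10% heat-inactivated FCS, 2 mM L-glutamine, 1 mM sodium pyruvate; GBM stem cells grown as nonadherent neurospheres. IC50 by Hill equation fit; ≥3 independent experiments, each point repeated six times.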

[2] = test system: DU-145; test: Antiproliferative activity against human DU145 cells after 48 to 72 hrs by MTT assay; assay type: functional, cell-based; method in brief: as §1
[3] = Antiproliferative activity against human Gli4F11 cells after 48 to 72 hrs by MTT assay
[4] = Antiproliferative activity against human Gli7 cells after 48 to 72 hrs by MTT assay; assay type: functional, cell-based; method in brief: as §1
[5] = test system: MDA-MB-231; test: Antiproliferative activity against human MDA-MB-231 cells after 48 to 72 hrs by MTT assay; assay type: functional, cell-based; method in brief: as §1
[6] = test system: C6; test: Antiproliferative activity against rat C6 cells after 48 to 72 hrs by MTT assay; assay type: functional, cell-based; method in brief: as §1
[7] = Antiproliferative activity against human HuH7 cells after 48 to 72 hrs by MTT assay; assay type: functional, cell-based; details: Huh-7; method in brief: as §1
[8] = test system: A-431; test: Antiproliferative activity against human A431 cells after 48 to 72 hrs by MTT assay; assay type: functional, cell-based; method in brief: as §1
[9] = test system: SNB-75; test: Antiproliferative activity against human SNB75 cells after 48 to 72 hrs by MTT assay; assay type: functional, cell-based; method in brief: as §1
[10] = Antiproliferative activity against human Caco2 cells after 48 to 72 hrs by MTT assay; assay type: functional, cell-based; details: Caco-2; method in brief: as §1
[11] = Antiproliferative activity against mouse B16F10 cells after 48 to 72 hrs by MTT assay; assay type: functional, cell-based; details: B16-F10; method in brief: as §1
[12] = Antimigratory activity against human Gli4 cells on matrix containing vitronectin after 24 hrs by 2-D migration assay; assay type: functional, cell-based
Method in brief: (§2)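 Boyden chamber 2D migration toward serum over 24 h on fibronectin, vitronectin or laminin matrix. Cells in DMEM with 0.1% BSA in the upper compartment with or without compound; 10% FCS medium below. Gli4/Gli7 taken from neurosphere cultures. Migrated cells methanol-fixed, crystal violet stained, counted at ×200. Ki from Hill equation fit; ≥3 independent experiments, each point in quadruplicate.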

[13] = test system: C6; test: Antimigratory activity against rat C6 cells on matrix containing fibronectin after 24 hrs by 2-D migration assay; assay type: functional, cell-based; method in brief: as §2
[14] = Antimigratory activity against human Gli7 cells on matrix containing laminin after 24 hrs by 2-D migration assay; assay type: functional, cell-based; method in brief: as §2
[15] = test system: C6; test: Antimigratory activity against rat C6 cells on matrix containing laminin after 24 hrs by 2-D migration assay; assay type: functional, cell-based; method in brief: as §2
[16] = Antimigratory activity against human Gli7 cells on matrix containing vitronectin after 24 hrs by 2-D migration assay; assay type: functional, cell-based; method in brief: as §2
[17] = Antimigratory activity against human Gli4 cells on matrix containing laminin after 24 hrs by 2-D migration assay; assay type: functional, cell-based; method in brief: as §2
[18] = Antimigratory activity against human Gli7 cells on matrix containing fibronectin after 24 hrs by 2-D migration assay; assay type: functional, cell-based; method in brief: as §2
[19] = test system: C6; test: Antimigratory activity against rat C6 cells on matrix containing vitronectin after 24 hrs by 2-D migration assay; assay type: functional, cell-based; method in brief: as §2
[20] = Antimigratory activity against human Gli4 cells on matrix containing fibronectin after 24 hrs by 2-D migration assay; assay type: functional, cell-based; method in brief: as §2
[21] = test system: SNB-75; test: Antimigratory activity against human SNB75 cells on matrix containing laminin after 24 hrs by 2-D migration assay; assay type: functional, cell-based; method in brief: as §2
[22] = test system: SNB-75; test: Antimigratory activity against human SNB75 cells on matrix containing vitronectin after 24 hrs by 2-D migration assay; assay type: functional, cell-based; method in brief: as §2
[23] = test system: SNB-75; test: Antimigratory activity against human SNB75 cells on matrix containing fibronectin after 24 hrs by 2-D migration assay; assay type: functional, cell-based; method in brief: as §2

IC50 [1] [µM]	IC50 [2] [µM]	IC50 [5] [µM]	IC50 [8] [µM]	SMILES	IC50 [3] [µM]	IC50 [4] [µM]	IC50 [6] [µM]	IC50 [7] [µM]	IC50 [9] [µM]	IC50 [10] [µM]	IC50 [11] [µM]	other results
> 100	> 100	> 100	0.55	CCCC[P@@]1(=O)O[C@H]([C@H]2COC(C)(C)O2)[C@@H]2OC(C)(C)O[C@@H]2[C@@H]1O	6.12	2.88	8.62	> 100	6.21	> 100	> 100	
> 100	> 100	> 100	> 100	CC[P@@]1(=O)O[C@H]([C@H]2COC(C)(C)O2)[C@@H]2OC(C)(C)O[C@@H]2[C@@H]1O	3.8	2.5	8.66	> 100	4.92	> 100	> 100	Ki [12]: 0.194 µM; Ki [13]: 0.027 µM; Ki [14]: 1.05 µM; Ki [15]: 0.025 µM; Ki [16]: 0.438 µM; Ki [17]: 0.239 µM; Ki [18]: 0.064 µM; Ki [19]: 0.047 µM; Ki [20]: 0.1 µM; Ki [21]: 0.027 µM; Ki [22]: 0.066 µM; Ki [23]: 0.019 µM
2.48	> 100	3.83	1.26	CC1(C)O[C@@H]2[C@H](O1)[C@@H](Nc1ccccc1)[P@](=O)(c1ccccc1)O[C@@H]2[C@H]1COC(C)(C)O1	2.68	1.82	10.3	24.2	9.99	> 100	1.96	
11.6	> 100	5.6	0.77	CC1(C)O[C@@H]2[C@H](O1)[C@@H](O)[P@@](=O)(c1ccccc1)O[C@@H]2[C@H]1COC(C)(C)O1	11.4	5.81	> 100	> 100	16.1	> 100	10.4	
3.99	> 100	4.17	4.7	CC1(C)O[C@@H]2[C@H](O1)[C@@H](NCc1ccccc1)[P@](=O)(c1ccccc1)O[C@@H]2[C@H]1COC(C)(C)O1	2.79	4.62	14.8	23.8	5.16	> 100	2.05	
2.65	> 100	3.72	4.67	Cc1ccc(N[C@@H]2[C@H]3OC(C)(C)O[C@H]3[C@@H]([C@H]3COC(C)(C)O3)O[P@@]2(=O)c2ccccc2)cc1	5.55	2.8	5.5	23.6	5.37	> 100	2.02	
4.02	> 100	2.66	4.44	Cc1ccc(S(=O)(=O)O[C@H]2[C@H]3OC(C)(C)O[C@H]3[C@@H]([C@H]3COC(C)(C)O3)O[P@]2(=O)c2ccccc2)cc1	5.41	2.8	6.99	> 100	9.42	> 100	1.64	
0.66	> 100	1.16	4.35	CC1(C)O[C@H]2[C@@H]([C@H]3COC(C)(C)O3)O[P@](=O)(c3ccccc3)[C@@H](OC(=O)c3ccccc3)[C@H]2O1	3.22	1.93	8.51	> 100	9.54	> 100	13.5	
1.16	> 100	4.15	> 100	CC1(C)O[C@@H]2[C@H](O1)[C@@H](N)[P@](=O)(c1ccccc1)O[C@@H]2[C@H]1COC(C)(C)O1	1.37	1.29	24.4	16.3	2.96	> 100	1.02	
3.36	> 100	4.82	> 100	CC1(C)O[C@H]2[C@@H]([C@H]3COC(C)(C)O3)O[P@](=O)(c3ccccc3)[C@@H](Oc3ccc(N)cc3)[C@H]2O1	2.98	1.77	9.35	23.6	6.23	> 100	4.69	
> 100	> 100	> 100	2.02	CC1(C)O[C@H]2[C@@H]([C@H]3COC(C)(C)O3)O[P@](=O)(c3ccccc3)[C@@H](Oc3ccc([N+](=O)[O-])cc3)[C@H]2O1	3.91	2.07	31.4	> 100	3.11	> 100	> 100	
1.96	> 100	3.45	4.85	CC1(C)O[C@H]2[C@@H]([C@H]3COC(C)(C)O3)O[P@](=O)(c3ccccc3)[C@@H](OS(C)(=O)=O)[C@H]2O1	6.81	2.71	1.11	24	6.28	> 100	2.08	
16.6	> 100	9.37	1.11	CC1(C)O[C@H]2[C@@H]([C@H]3COC(C)(C)O3)O[P@](=O)(c3ccccc3)[C@@H](O)[C@H]2O1	38.4	3.16	0.5	> 100	14.3	> 100	9.95	
9.61	31.2	23.2	0.13	CC(=O)N[C@@H]1[C@H]2OC(C)(C)O[C@H]2[C@@H]([C@H]2COC(C)(C)O2)O[P@@]1(=O)c1ccccc1	0.54	0.5	0.65	21.9	0.65	36	14.9	
> 100	> 100	> 100	> 100	CC(=O)O[C@H]1[C@H]2OC(C)(C)O[C@H]2[C@@H]([C@H]2COC(C)(C)O2)O[P@]1(=O)c1ccccc1	8.76	3.62	10.2	> 100	1.37	> 100	> 100	
11	> 100	6.08	0.98	CC1(C)O[C@H]2[C@@H]([C@H]3COC(C)(C)O3)O[P@@](=O)(c3ccccc3)[C@@H](O)[C@H]2O1	8.56	3.72	> 100	> 100	13.4	> 100	10.2	

SMILES	IC50 [1] [µM]	IC50 [2] [µM]	IC50 [5] [µM]	IC50 [8] [µM]	IC50 [3] [µM]	IC50 [4] [µM]	IC50 [6] [µM]	IC50 [7] [µM]	IC50 [9] [µM]	IC50 [10] [µM]	IC50 [11] [µM]	other results
CC1(C)O[C@H]2[C@@H]([C@H]3COC(C)(C)O3)O[P@](=O)(c3ccccc3)[C@@H](Oc3ccc([N+](=O)[O-])c([N+](=O)[O-])c3)[C@H]2O1	2.66	> 100	6.35	0.84	2.87	1.93	9.44	23.8	6.99	> 100	2.59	
